In ChEMBL document CHEMBL1145803, “Characterization of a series of 3-amino-2-phenylpropene derivatives as novel bovine chromaffin vesicular monoamine transporter inhibitors” (J Med Chem, 2003) one finds Ki and Ratio data, which are given here for 16 compounds.

In general, Ki refers to a dissociation constant, usually derived from enzyme kinetics or from competition with a known ligand. Read a low Ki as higher affinity.

Structures are written as SMILES.

The target in experiment [1] is Synaptic vesicular amine transporter (Bos taurus, UniProt Q27963). Description: Inhibitory constant for dopamine uptake into resealed bovine chromaffin granule ghosts through the vesicular monoamine transporter. In a few lines: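 Resealed bovine chromaffin granule ghosts (20 mM Tris phosphate, 100 mM KCl, 150 mM sucrose, 10 mM fumarate, 100 µg/mL catalase, no ascorbate, pH 7.0; Ficoll/sucrose purified) preincubated 10 min at 30 °C in 0.3 M sucrose, 10 mM HEPES, 5 mM Mg-ATP, 5 mM MgSO4, catalase. Inhibitor (0 or 200 µM) added 2 min, then DA at six concentrations. Pellet catecholamines by HPLC-EC; Ki from competitive inhibition fit.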

The target of experiment [2] is Synaptic vesicular amine transporter (Bos taurus) (UniProt Q27963). Description: Km DA/Ki ratio was determined by different ghost preparations. The method in brief:
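Ratio of Km for dopamine to Ki, each measured on the same ghost preparation in the dopamine uptake competitive-inhibition kinetics; used to normalize Km variation between ghost preparations.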

Synaptic vesicular amine transporter, sequence (Q27963 whole entry): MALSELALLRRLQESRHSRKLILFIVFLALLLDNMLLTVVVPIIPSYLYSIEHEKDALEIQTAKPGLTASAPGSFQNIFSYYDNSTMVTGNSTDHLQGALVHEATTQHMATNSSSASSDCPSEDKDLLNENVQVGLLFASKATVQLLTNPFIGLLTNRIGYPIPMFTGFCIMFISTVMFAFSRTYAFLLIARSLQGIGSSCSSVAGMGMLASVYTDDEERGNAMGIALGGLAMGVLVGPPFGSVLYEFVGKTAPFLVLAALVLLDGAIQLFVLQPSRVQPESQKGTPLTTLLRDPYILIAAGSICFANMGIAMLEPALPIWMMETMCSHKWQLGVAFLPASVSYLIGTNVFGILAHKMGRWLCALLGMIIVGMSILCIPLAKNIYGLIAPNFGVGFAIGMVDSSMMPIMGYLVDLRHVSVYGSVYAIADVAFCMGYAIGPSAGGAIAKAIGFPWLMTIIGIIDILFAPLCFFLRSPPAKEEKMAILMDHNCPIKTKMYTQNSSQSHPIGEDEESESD
Synaptic vesicular amine transporter (Bos taurus), sequence (Q27963 whole entry): as above

Compound `C=C(CN)c1ccc(F)cc1` gave a Ki in experiment [1] of 42.3 µM. Moreover, the Ratio in experiment [2] was 0.8.
Taken in the same sequence, the figures for `C=C(CN)c1ccc(OC)cc1` were 102 µM and 0.33.
The like results for `C=C(CN(CC)CC)c1ccc(O)cc1` were, in that order, 202 µM and 0.15.
Compound `C=C(C[n+]1ccccc1)c1ccccc1` gave an inhibition constant Ki in experiment [1] of 241 µM. For the same compound, the Ratio in experiment [2] turned out to be 0.12.
As to `C=C(CN)c1cccc(O)c1`, the affinity in experiment [1] corresponds to a Ki of 16.7 µM. In addition, in experiment [2], the Ratio is 1.4.
Taken in the same sequence, the figures for `C=C(CN)c1ccccc1` were 40.3 µM and 0.57.
On to `C=C(c1ccccc1)C(C)N` (configuration not stated), for which affinity in experiment [1] was put at a Ki of 78.4 µM. Also, in experiment [2], the Ratio was 0.41.
In experiment [1], `C=C(CN)c1ccc(I)cc1` displayed a Ki of 12.9 µM. In addition, the Ratio in experiment [2] worked out at 2.96.
The like results for `C=C(CN)c1ccc(C)cc1` were, in that order, 55.9 µM and 0.59.
Taken in the same sequence, the figures for `C=C(CN)c1ccc(Br)cc1` were 17.7 µM and 1.79.
The like results for `C=C(CNC)c1ccc(O)cc1` were, in that order, 93.7 µM and 0.39.
In experiment [1], `C=C(c1ccc(O)cc1)C(C)N(CC)CC` (configuration not stated) came in with a Ki of 207 µM. For the same compound, in experiment [2], the Ratio stood at 0.15.
The like results for `C=C(CN)c1ccc(Cl)cc1` were, in that order, 18 µM and 1.76.
The like results for `C=C(CN)c1ccc(O)cc1` were, in that order, 15.5 µM and 1.52.
`C=C(CN)c1cccc(OC)c1` came in with a Ki in experiment [1] of 30.2 µM. The Ratio in experiment [2] worked out at 0.76.
`NC/C(=C\Br)c1ccc(O)cc1` showed a Ki in experiment [1] of 50 µM. Moreover, the Ratio in experiment [2] is 0.46.
